# The list is not random: actives were taken first. Their share in the collection is about 3.1%.
# MEKK3 PB1 HTS: modulators (inhibitors or enhancers) of MEK5 binding to human MEKK3 PB1 domain | AID 1529 | binding response (% of control), % at 10 µM | bead-based flow cytometry, Alexa488-MEK5 binding to MEKK3; actives lie on both sides; 0 = blocked by unlabeled MEK5, 100 = vehicle | Q99759 | actives 1.4% (n = 290,000);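 active means binding response more than 3 SD above or below the average of its plate-row segment, actives on both sides; inconclusive means wells at one plate position flagged as instrument error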;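 further: Alexa488 bead fluorescence after subtracting the streptavidin-only scavenger bead signal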
# UBC13 inh: human UBC13 polyubiquitination inhibition | UBC13 polyubiquitin chain formation, TR-FRET | inhibition, % at 20 µM | actives 0.47% (n = 330,000); in the data active means inhibition above about 45%, passing the limit was not always enough; inconclusive means no clear call, values can overlap the other calls
# Target sequence (P61088 whole entry, looked up): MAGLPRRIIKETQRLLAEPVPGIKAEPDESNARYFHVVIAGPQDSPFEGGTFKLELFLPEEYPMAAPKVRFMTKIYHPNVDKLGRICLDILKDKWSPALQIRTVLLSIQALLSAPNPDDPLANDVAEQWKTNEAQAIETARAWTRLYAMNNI
# MEKK2mut PB1 HTS: signal of MEK5 binding to mutant human MEKK2 PB1 domain; bead flow cytometry, Alexa488-MEK5 binding to MEKK2 mutant; percent response, % at 10 µM; actives 0.35% (n = 290,000); in the data active means percent response above about 24%, passing the limit was not always enough
# Apaf1 inhib: inhibitors of human Apaf-1 apoptosome; actives 0.71% (n = 330,000); AID 489030; reconstituted apoptosome caspase-3 activity, DEVD-Rh110 fluorescence; O14727; inhibition, % at 20 µM; active means inhibition of at least 40% at 20 µM;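 further: plate controls were DMSO wells for no effect and DEVD-CHO caspase inhibitor wells for full effect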
#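 System – cell-free apoptosome with Apaf-1, procaspase-3 and caspase-9 · Buffer or medium – pH 7.5 Hepes buffer with CHAPS, BSA, DTT · Also added – cytochrome c with DEVD-Rh110 · Times – 30 min compound preincubation, 50 min activation, room temperature · Technique – Rh110 fluorescence intensity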
# MEKK2wt PB1 HTS: raises or lowers MEK5 binding to wildtype human MEKK2 PB1 domain | bead flow cytometry, Alexa488-MEK5 binding to MEKK2 WT; actives lie on both sides | binding response (% of control), % at 10 µM | actives 1.1% (n = 290,000); in the data active means binding response below about 67% or above about 130%; inconclusive means no clear call, values can overlap the other calls; inactive means in between
# PREPL inh: human PREPL enzyme inhibition; inhibition, % at 5.96 µM; recombinant PREPL, fluorescence polarization activity-based probe; actives 0.68% (n = 320,000); AID 2751; Q4J6C6; in the data active means inhibition above about 43%;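 further: 0% = enzyme with DMSO and 100% = wells lacking enzyme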
# Casp3 counter: caspase-3 inhibition (UBC13 counter-screen); shares compounds with UBC13 inh; inhibition, % at 20 µM; actives 4% (n = 1,400); Recombinant caspase-3, Caspase-Glo 3/7 luminescence, 60 min; AID 488856;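 active means mean inhibition across replicates above about 26%, limit read from the data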;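 further: plate controls were DMSO with caspase-3 for no effect and DMSO wells lacking enzyme for full effect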
# Target sequence (P42574 whole entry, looked up): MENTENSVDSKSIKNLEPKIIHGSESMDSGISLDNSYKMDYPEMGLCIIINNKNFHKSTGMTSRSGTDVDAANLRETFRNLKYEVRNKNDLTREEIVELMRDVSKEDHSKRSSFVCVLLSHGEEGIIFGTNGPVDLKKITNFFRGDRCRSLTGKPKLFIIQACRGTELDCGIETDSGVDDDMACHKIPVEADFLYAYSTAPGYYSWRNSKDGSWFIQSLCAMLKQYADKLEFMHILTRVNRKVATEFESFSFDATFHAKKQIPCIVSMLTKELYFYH
# UBC13 confirm: confirmation of human UBC13 polyubiquitin inhibitors; shares compounds with UBC13 inh; UBC13 polyubiquitination, TR-FRET, biochemical; inhibition, % at 10 µM; actives 68% (n = 1,400); in the data active means inhibition above about 45%; inconclusive means no clear call, values can overlap the other calls
# * marks the source's active call; other numbers are inactive results; ? = inconclusive; nt = no result given.
SMILES,MEKK3 PB1 HTS,UBC13 inh,MEKK2mut PB1 HTS,Apaf1 inhib,MEKK2wt PB1 HTS,PREPL inh,Casp3 counter,UBC13 confirm
NC(=O)NC(CC(=O)NNC(=O)c1ccccn1)c1ccccc1Cl (centres undefined),nt,80*,nt,-7,nt,4,8,82*
CCCCCCSc1cc(-c2nc3cc(C)ccn3c2NC2CCCCC2)ccc1OC,nt,51*,nt,21,nt,7,-1,30
CCSc1nc(N2CCCCC2)c2c(c1C#N)CCCC2,104,47*,-1,11,103,-8,2,46*
O=C(CSCc1ccc([N+](=O)[O-])cc1)N/N=C/c1ccncc1,103,68*,3,-4,107,-6,-5,75*
CCn1c(=O)cc(SCC(=O)N2CCN(Cc3ccc4c(c3)OCO4)CC2)c2ccccc21,104,61*,8,-7,113,-7,-2,?
CCNC(=S)N=Nc1c(O)[nH]c2ccc(C(C)C)cc12,107,90*,2,5,102,7,1,88*
CCC(C)NC(=O)c1ccc2c(c1)S(=O)(=O)c1ccccc1C2=O (centres undefined),103,1,1,-4,100,nt,nt,nt
O=C(CSCc1ccc([N+](=O)[O-])cc1)N/N=C/c1cccnc1,104,86*,1,-1,101,-7,-1,96*
CCOC(=O)c1nn(-c2ccccc2)c(=O)cc1OCC(=O)Nc1ccccc1OCC,nt,57*,nt,2,nt,-3,-2,?
CCOC(=O)C(NC(=O)c1cccc(Cl)c1)(OCc1ccccc1)C(F)(F)F (centres undefined),98,-3,-2,-1,93,-5,nt,nt
C=CCOC(=O)C1=C[C@@H](c2csc3ccccc23)[C@H](CCCO)[C@@H](OCC)O1,69,9,-9,11,78,3,nt,nt
O=C(O)c1ccc(N/N=C/c2ccc(-c3cc(Cl)ccc3Cl)o2)cc1,93,3,-16,15,93,29,nt,nt
COc1ccccc1NC(=O)c1c(N=Cc2cccc([N+](=O)[O-])c2)cnn1C,107,77*,11,10,104,19,-2,86*
Cc1ccc(N=Nc2c(O)[nH]c3ccc(F)cc23)cc1,95,-24,-3,8,99,11,nt,nt
C#CCOCCOCCOCCNc1nc(N2CCN(C(=O)CCCCCCCCCCNC(=O)[C@H](CO)n3cc(CCCSC)nn3)CC2)nc(N2CCN(C(=O)CCCCCCCCCCNC(=O)[C@H](CCCN=C(N)N)n3cc(C[C@@H](C)CC)nn3)CC2)n1,nt,122*,nt,45*,nt,21,2,121*
CC(C)(C)c1ccc(S(=O)(=O)N2C=CC(C(F)(F)F)=NCC2)cc1,97,-13,3,22,100,0,nt,nt
Cc1cc(C(=O)O)ccc1-n1c(C)ccc1C,nt,18,nt,25,nt,5,nt,nt
COc1cc(C2C(C#N)=C(N)Oc3n[nH]c(-c4cccs4)c32)cc(OC)c1O (centres undefined),98,84*,4,-1,97,0,0,88*
CC(C)(C)c1ccc(-c2nc3c(C#N)c(-c4ccc5c(c4)OCO5)ccn3n2)cc1,106,48*,3,18,101,12,-4,?
COc1ccc(Cl)cc1NC(=O)CN(C)C(=O)c1cccc2cccnc12,nt,10,nt,4,nt,4,nt,nt
CC(C)CN(C(=O)Cn1c(Cl)nc2c1c(=O)n(C)c(=O)n2C)C1CCS(=O)(=O)C1 (centres undefined),nt,0,nt,-8,nt,-4,nt,nt
Cc1cc(-c2nnc(SCC(=O)Nc3nc(-c4ccc(Cl)cc4)cs3)o2)no1,97,49*,-7,-15,96,-13,1,-11
CCSc1ccccc1C(=O)N1CCN(Cc2ccc3c(c2)OCO3)CC1,98,99*,3,-16,95,14,-1,9
NC(=O)c1ccc(Cn2c(C(=O)c3cc(Cl)c(N)c(Cl)c3)c3ccccc3[n+]2[O-])cc1,nt,98*,nt,16,nt,-1,0,95*
OCCNc1nc(Nc2cc(Cl)ccc2OC2CCCC2)nc(N2CCCC2)n1,103,52*,-1,33,109,5,2,37
SMILES,MEKK3 PB1 HTS,UBC13 inh,MEKK2mut PB1 HTS,Apaf1 inhib,MEKK2wt PB1 HTS,PREPL inh,Casp3 counter,UBC13 confirm
CCOc1cc2c(C#N)c(N3CCNCC3)nc(N)c2c(N)n1,102,63*,3,21,109,31,24,105*
O=C(CCc1nnc2ccc(N3CCCC3)nn12)Nc1ccc(F)c(F)c1,104,50*,10,-4,104,2,-3,?
Oc1c(C(c2cccs2)N2CCN(c3cccc(Cl)c3)CC2)sc2ncnn12 (centres undefined),112,53*,11,13,107,6,-3,7
CCC(=O)NC(c1cccs1)c1cc(Cl)c2ccccc2c1O (centres undefined),nt,49*,nt,6,nt,8,-2,34
Cc1ccc(NC(=O)CN(C)C(=O)c2ccccc2OCc2c(C)noc2C)cc1,nt,-2,nt,7,nt,-4,nt,nt
CC[C@H](CO)Nc1nc(Nc2cccc(Cl)c2)c2ncn(C(C)C)c2n1,106,77*,2,19,83,15,-2,67*
COCCNC(=O)C(c1ccc(C)o1)N(C(=O)c1snc(C(N)=O)c1N)c1ccc(C)cc1 (centres undefined),108,36,5,7,106,24,nt,nt
COc1ccc(CCNC(=O)CN(c2cc(C)cc(C)c2)S(=O)(=O)c2c(C)noc2C)cc1OC,100,-3,7,8,105,5,nt,nt
O=C(COC(=O)c1cc(Cl)ccc1O)NC(=O)NCc1ccccc1,nt,50*,nt,9,nt,6,-3,?
O=C(COc1ccc(Cl)cc1)OCC(=O)N1CCCc2ccccc21,97,63*,13,-14,105,-3,-3,-3
O=C(N/N=C/c1c[nH]c2ccccc12)c1sc2ccccc2c1Cl,101,-7,0,19,98,36,nt,nt
O=C(CSc1nnc(-c2cccnc2)s1)Nc1ccccc1,103,4,0,-2,101,-7,nt,nt
CC(C)Cn1cc(C(=O)NCCCN2CCC(C)CC2)c2c3ccccc3n(C)c2c1=O,nt,76*,nt,-16,nt,-6,-4,50*
CC(CNC(=O)Cn1ccc(N)nc1=O)c1ccccc1 (centres undefined),nt,3,nt,-2,nt,4,nt,nt
